Data reported in ChEMBL document CHEMBL4138248, “Discovery of naphtho[1,2-d]oxazole derivatives as potential anti-HCV agents through inducing heme oxygenase-1 expression” (Eur J Med Chem, 2018).
Activity calls are given as the source filed them. The calls are words filed in the database; no cut-off is given here.

Legend:
[1] = biological target: T1, Nuclear factor erythroid 2-related factor 2 (Homo sapiens) (UniProt Q16236); assay: Induction of Nrf2-mediated ARE transactivation in human Ava5 cells transfected with p2xARE-Luc after 3 days; assay type: cell-based
T1 sequence (whole entry): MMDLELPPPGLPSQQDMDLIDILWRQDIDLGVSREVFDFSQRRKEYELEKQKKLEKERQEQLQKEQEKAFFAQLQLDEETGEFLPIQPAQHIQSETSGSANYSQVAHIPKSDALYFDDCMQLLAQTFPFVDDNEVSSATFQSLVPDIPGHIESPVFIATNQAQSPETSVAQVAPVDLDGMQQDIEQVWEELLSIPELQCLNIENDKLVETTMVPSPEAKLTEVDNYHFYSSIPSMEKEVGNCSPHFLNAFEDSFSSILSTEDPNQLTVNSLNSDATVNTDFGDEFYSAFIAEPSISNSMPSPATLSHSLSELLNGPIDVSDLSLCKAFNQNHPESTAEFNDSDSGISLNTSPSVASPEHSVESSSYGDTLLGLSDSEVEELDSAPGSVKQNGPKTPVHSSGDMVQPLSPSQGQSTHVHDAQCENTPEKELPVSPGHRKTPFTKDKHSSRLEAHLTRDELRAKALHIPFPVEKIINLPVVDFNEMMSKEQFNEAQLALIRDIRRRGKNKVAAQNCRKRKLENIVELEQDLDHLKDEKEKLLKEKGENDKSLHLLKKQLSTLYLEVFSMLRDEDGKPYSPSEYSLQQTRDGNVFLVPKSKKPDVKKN
Outline: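 Ava5 cells were transfected with the p2xARE-Luc reporter (ARE-driven firefly luciferase), treated for 3 days, and luciferase was measured in lysates. Normalization was to co-transfected pCMV-SEAP. Mean ± SD of three independent experiments.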

[2] = Cytotoxicity against human Ava5 cells assessed as decrease in cell viability after 72 hrs by XTT assay; assay type: cell-based
Outline: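 XTT assay on […] Ava5 cells at 5×10^3 per well with serial dilutions for 72 h at 37 °C in 5% CO₂. CC50 is the concentration giving 50% growth inhibition.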

[3] = system: Hepatitis C virus; assay: Antiviral activity against HCV infected in human Ava5 cells assessed as inhibition of viral RNA replication at 1 uM after 3 days in presence of HO-1 inhibitor SnPP by RT-qPCR method; assay type: functional, organism-based; conditions: Hepacivirus hominis
Outline: (§1)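 Ava5 cells were co-incubated for 3 days with test compound at 1 μM plus the HO-1 inhibitor SnPP (tin protoporphyrin IX) at 0–5 μM. Lysates went to western blot for NS5B and GAPDH. RNA went to RT-qPCR normalized to gapdh mRNA. Mean ± SD of three independent experiments.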

[4] = system: Hepatitis C virus; assay: Antiviral activity against HCV infected in human Ava5 cells assessed as inhibition of NS5B protein synthesis at 1 uM after 3 days in presence of HO-1 inhibitor SnPP by Western blot method; assay type: functional, organism-based; conditions: Hepacivirus hominis; outline: as §1
[5] = system: Hepatitis C virus; assay: Antiviral activity against HCV infected in human Ava5 cells assessed as inhibition of NS5B protein synthesis after 3 days by Western blot method; assay type: functional, organism-based; conditions: Hepacivirus hominis
Outline: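 Ava5 cells, seeded at 5×10^4 per well and grown overnight, were treated for 3 days. Lysates were made in RIPA buffer and 10 µg protein was run on 10% SDS-PAGE. Blots were probed with anti-NS5B, with GAPDH as loading control.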

[6] = species: Homo sapiens; assay: Effect on Keap-1 protein expression in human Ava5 cells at 0.5 to 1 uM after 3 days by Western blot method; assay type: functional, cell-based
Outline: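 Ava5 cells were treated for 3 days at the indicated concentrations. Whole-cell lysates were immunoblotted with anti-Nrf2, anti-Keap-1, anti-bach1 and anti-GAPDH.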

[7] = biological target: T2, Heme oxygenase 1 (Homo sapiens) (UniProt P09601); assay: Induction of HO-1-mediated ISRE promoter activity in human Ava5 cells transfected with pISRE-Luc after 3 days; assay type: cell-based
T2 sequence (whole entry): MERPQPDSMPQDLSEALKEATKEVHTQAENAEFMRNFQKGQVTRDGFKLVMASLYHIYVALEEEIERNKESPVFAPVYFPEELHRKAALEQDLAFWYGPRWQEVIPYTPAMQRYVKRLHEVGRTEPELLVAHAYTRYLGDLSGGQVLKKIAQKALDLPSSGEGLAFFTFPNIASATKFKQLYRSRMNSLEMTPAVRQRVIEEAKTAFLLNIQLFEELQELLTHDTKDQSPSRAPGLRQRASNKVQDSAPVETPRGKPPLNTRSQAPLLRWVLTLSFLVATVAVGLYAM
Outline: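 Ava5 cells carrying pISRE-Luc (ISRE-driven firefly luciferase) were treated for 3 days at increasing concentrations. Luciferase activity was read in cell lysates, normalized to co-transfected pCMV-SEAP.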

[8] = biological target: T3, Transcription regulator protein BACH1 (Homo sapiens) (UniProt O14867); assay: Reduction of bach-1 translocation into nucleus of human Ava5 cells after 3 days by Western blot method
T3 sequence (whole entry): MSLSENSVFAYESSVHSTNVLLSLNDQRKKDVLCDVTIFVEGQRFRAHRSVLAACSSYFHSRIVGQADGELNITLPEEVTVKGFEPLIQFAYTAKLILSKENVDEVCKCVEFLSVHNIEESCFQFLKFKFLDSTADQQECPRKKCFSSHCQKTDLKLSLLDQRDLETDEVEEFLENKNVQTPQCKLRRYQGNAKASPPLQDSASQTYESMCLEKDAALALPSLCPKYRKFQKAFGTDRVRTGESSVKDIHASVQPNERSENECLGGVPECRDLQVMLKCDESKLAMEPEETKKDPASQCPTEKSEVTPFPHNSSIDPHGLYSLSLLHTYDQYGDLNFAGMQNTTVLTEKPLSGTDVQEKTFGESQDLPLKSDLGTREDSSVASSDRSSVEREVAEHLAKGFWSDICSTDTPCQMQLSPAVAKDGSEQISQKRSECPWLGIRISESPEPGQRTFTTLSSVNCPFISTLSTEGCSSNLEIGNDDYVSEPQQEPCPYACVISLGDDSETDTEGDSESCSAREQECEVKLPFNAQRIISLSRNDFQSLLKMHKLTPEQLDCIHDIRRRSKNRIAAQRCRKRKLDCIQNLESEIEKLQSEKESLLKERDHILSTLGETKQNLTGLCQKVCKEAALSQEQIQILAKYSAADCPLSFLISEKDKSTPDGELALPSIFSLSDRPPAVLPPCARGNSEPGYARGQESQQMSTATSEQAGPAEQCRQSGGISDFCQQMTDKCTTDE

[9] = Induction of HO1 (unknown origin) promoter activity expressed in human Ava5 cells transfected with pHO-1-Luc after 3 days; assay type: cell-based
Outline: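 Ava5 cells were transfected with 0.5 µg pHO-1-Luc, with pCMV-SEAP (0.1 µg) co-transfected for normalization. Cells were then treated at various concentrations for 3 days, and luciferase was read in lysates. Mean ± SD of three independent experiments.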

- Activity [1]: Dose-dependent effect
- Activity [7]: Dose-dependent effect
- Activity [8]: Dose-dependent effect
SMILES: COc1ccc(Nc2cc3oc(-c4ccco4)nc3c3ccccc23)cc1
- CC50 at 72 h [2]: 144 µM
- inhibition [3]: inactive
- inhibition [4]: inactive
- inhibition [5]: Dose-dependent effect
- Activity [6]: inactive
- Activity [9]: Dose-dependent effect
